Assay results: ChEMBL document CHEMBL3271958, “Azaparacyclophanes. A novel class of conformationally rigid analogs of phenylethylamine and phenylpropylamine” (J Med Chem, 1976)
Activity calls are given as the source filed them. The rule behind the calls is not given here.

Legend:
Mus musculus [1] = assay: Induction of mydriasis in mouse assessed as […] at 100 mg/kg, ip by binocular microscopic analysis; type: functional, organism-based; design: dose 100 mg/kg
In short: (§1)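 Mouse pupil diameter was read through a binocular microscope fitted with an ocular micrometer (Pulewka method), after dosing within the mouse behaviour screen.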

Rattus norvegicus = assay: Central dopaminergic activity in rat assessed as dopaminergic stimulant activity at 30 mg/kg, ip; type: ADME, organism-based; design: dose 30 mg/kg, route intraperitoneal; settings: in vivo
In short: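 Rats carrying 6-hydroxydopamine lesions of the nigrostriatal pathway (Ungerstedt), dosed 30 mg/kg ip. Rotation was scored: ipsilateral turning indicates release of endogenous dopamine, contralateral turning indicates direct dopamine-receptor stimulation.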

Mus musculus [2] = assay: Toxicity in mouse at 100 mg/kg, ip; type: organism-based; design: dose 100 mg/kg, route intraperitoneal; settings: in vivo
Mus musculus [3] = assay: Sympathomimetic activity in mouse assessed as signs of exophthalmia at 100 mg/kg, ip; type: ADME, organism-based; design: dose 100 mg/kg, route intraperitoneal; settings: in vivo
In short: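 Irwin-type mouse behavioural screen with intraperitoneal doses of 10, 30, 100 and 300 mg/kg, compound given as the hydrochloride salt. Animals were scored by observation for overt signs, including exophthalmia as an indicator of sympathomimetic activity and mydriasis. Pupil diameter was measured under a binocular microscope with an ocular micrometer.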

Mus musculus [4] = assay: Induction of mydriasis in mouse assessed as papillary diameter at 25 mg/kg, sc by binocular microscopic analysis; type: functional, organism-based; design: dose 25 mg/kg; in short: as §1
Felis catus [5] = assay: Sympathomimetic activity in iv dosed cat assessed as increase of heart rate and blood pressure; type: ADME, organism-based; settings: in vivo
In short: (§2)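 Pentobarbital-anaesthetised cat monitored for blood pressure and heart rate. Hydrochloride salt given as cumulative iv doses of 1, 3 and 10 mg/kg, each tested against a standard acetylcholine challenge of 1 μg/kg, noting any change in the normal heart-rate and pressure responses.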

Mus musculus [6] = assay: Induction of mydriasis in mouse assessed as papillary diameter at 30 mg/kg, ip by binocular microscopic analysis; type: functional, organism-based; design: dose 30 mg/kg; in short: as §1
Mus musculus [7] = assay: Sympathomimetic activity in mouse assessed as signs of exophthalmia and piloerection at 10 to 300 mg/kg, ip; type: ADME, organism-based; design: dose 10-300 mg/kg, route intraperitoneal; settings: in vivo
Felis catus [8] = assay: Anticholinergic activity in cat assessed as effect on acetylcholine-induced normal heart rate and blood pressure changes at 1 to 10 mg/kg, iv; type: ADME, organism-based; design: dose 1-10 mg/kg, route intravenous; settings: in vivo; in short: as §2
Mus musculus [9] = assay: Toxicity in mouse at 30 mg/kg, ip; type: organism-based; design: dose 30 mg/kg, route intraperitoneal; settings: in vivo

| Compound | Activity (Mus musculus [1]) | Activity (Rattus norvegicus) | Activity (Mus musculus [2]) | Activity (Mus musculus [3]) | Activity (Mus musculus [4]) | Activity (Felis catus [5]) | Activity (Mus musculus [6]) | Activity (Mus musculus [7]) | Activity (Felis catus [8]) | Activity (Mus musculus [9]) |
| --- | --- | --- | --- | --- | --- | --- | --- | --- | --- | --- |
| CCCCCc1ccc(CCNC)cc1.O=C(O)/C=C\C(=O)O | inactive | Non-toxic | Toxic |  |  |  |  |  |  |  |
| CCCCc1ccc(CCCNC)cc1.Cl | Active | Non-toxic |  | Toxic |  |  |  |  |  |  |
| Cl.c1cc2ccc1CCCCCNCCC2 |  | Non-toxic |  |  | Active | Non-toxic | Active | Non-toxic | Non-toxic |  |
| O=C(O)/C=C\C(=O)O.c1cc2ccc1CCCCCCNCC2 |  | Non-toxic |  |  |  |  | inactive |  |  | Toxic |
